According to ChEMBL document CHEMBL1158789, “Sesquiterpenes from the red alga Laurencia tristicha” (J Nat Prod, 2005):
In brackets after ≈: the same amount, converted by molar mass.

How the values were obtained:
Format in all cases: functional, cell-based
Bel-7402 = assay: Cytotoxicity against human Bel7402 cells by MTT assay
Procedure, shortened: (§1)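 Human tumour lines (A549 lung adenocarcinoma, BGC-823 stomach cancer, Bel 7402 hepatoma, HCT-8 colon cancer, HeLa) were exposed to the compounds and viability was read by MTT. Potency was expressed as IC50 in μg/mL.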

HeLa = assay: Cytotoxicity against human HeLa cells by MTT assay; procedure, shortened: as §1
HCT-8 = assay: Cytotoxicity against human HCT8 cells by MTT assay; procedure, shortened: as §1
A549 = assay: Cytotoxicity against human A549 cells by MTT assay; procedure, shortened: as §1
BGC-823 = assay: Cytotoxicity against human BGC823 cells by MTT assay; procedure, shortened: as §1

Row | Structure (SMILES) | IC50 (Bel-7402) [µg/mL] | IC50 (HeLa) [µg/mL] | IC50 (HCT-8) [µg/mL] | IC50 (A549) [µg/mL] | IC50 (BGC-823) [µg/mL]
1 | Cc1ccc([C@]2(C)CC[C@H](C(C)(C)O)O2)cc1 | > 10 | > 10 | > 10 | > 10 | > 10
2 | C=C1[C@](C)(O)CC[C@@]1(C)c1ccc(C)c(O)c1 | > 10 | > 10 | > 10 | > 10 | > 10
3 | Cc1cc2c(cc1Br)[C@]1(C)CC[C@H](C)[C@]1(C)O2 [APLYSIN] | > 10 | > 10 | > 10 | > 10 | > 10
4 | Cc1ccc([C@]2(C)CC[C@@H](C(C)(C)O)O2)cc1 | > 10 | > 10 | > 10 | > 10 | > 10
5 | Cc1ccc(C(C)(O)C/C=C/C(C)(C)O)cc1 (stereo not given) | > 10 | > 10 | > 10 | > 10 | > 10
6 | CC1(C)[C@]23C[C@H](Br)[C@@](C)(Cl)C[C@@H]2O[C@]1(Br)[C@H](O)[C@H]1O[C@]13C [JOHNSTONOL] | > 10 | > 10 | > 10 | > 10 | > 10
7 | C=C1[C@](C)(O)CC[C@@]1(C)c1ccc(C)cc1 | > 10 | > 10 | > 10 | > 10 | > 10
8 | CC(C)=CCCC(C)(O)c1ccc(C)cc1 (stereo not given) [GOSSONOROL] | > 10 | > 10 | > 10 | > 10 | > 10
9 | C=C1[C@]2(C)CC[C@@]1(C)c1cc(Br)c(C)cc1O2 | > 10 | > 10 | > 10 | > 10 | > 10
10 | Cc1cc2c(cc1O)C[C@]1(CC[C@@H]3C[C@@]31C)O2 | > 10 | > 10 | > 10 | > 10 | > 10
11 | Cc1cc2c(cc1Br)[C@]1(C)CC[C@H](C)[C@]1(CO)O2 [APLYSINOL] | > 10 | > 10 | > 10 | > 10 | > 10
12 | C=C1[C@](C)(O)CC[C@@]1(C)c1ccc(C)cc1O | > 10 | > 10 | > 10 | > 10 | > 10
13 | Cc1cc(O)c([C@]2(C)CC[C@@H]3C[C@@]32C)cc1-c1cc([C@]2(C)CC[C@@H]3C[C@@]32C)c(O)cc1C [LAUREBIPHENYL] | 1.91 (≈ 4.44 µM) | 1.61 (≈ 3.74 µM) | 1.77 (≈ 4.11 µM) | 1.68 (≈ 3.9 µM) | 1.22 (≈ 2.83 µM)
14 | Cc1ccc([C@]2(C)CC[C@@H]3C[C@@]32C)cc1O | > 10 | > 10 | > 10 | > 10 | > 10
